This is a sample that favours compounds with a hit; in the whole collection about 4% have one here.
PHOSPHO1 inh: PubChem AID 1565; Phosphoethanolamine/phosphocholine phosphatase (Homo sapiens), Q8TCT1; inhibition, % at 13.3 µM; 290,000 tested, 1.1% active; recombinant PHOSPHO1, absorbance phosphatase assay; in the data active = inhibition above about 60%
Target sequence (Q8TCT1 whole entry, looked up): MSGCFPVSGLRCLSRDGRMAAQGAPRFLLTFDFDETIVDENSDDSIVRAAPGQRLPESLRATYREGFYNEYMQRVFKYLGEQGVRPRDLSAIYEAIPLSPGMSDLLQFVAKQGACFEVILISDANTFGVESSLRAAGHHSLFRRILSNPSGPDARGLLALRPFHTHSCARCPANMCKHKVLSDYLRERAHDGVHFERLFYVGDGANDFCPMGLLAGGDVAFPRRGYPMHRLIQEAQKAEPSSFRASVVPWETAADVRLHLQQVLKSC
KCNQ1 act: potentiators or activators of KCNQ1 channel, primary screen, cell-based, thallium flux, high-throughput. 310,000 tested, 0.35% active. CHO-K1 KCNQ1, thallium flux FluxOR fluorescence; active compounds read high. Potassium voltage-gated channel subfamily KQT member 1 (Homo sapiens), P51787. B-score at 10 µM;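 active = fluorescence ratio B-score, a plate-corrected score, at least three library SD, with initial intensity B-score within 5 SD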
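assay system = CHO-K1 cells stably expressing KCNQ1 | medium = assay buffer, equal DMSO in all wells | timing = 37 °C overnight plating, 90-min dark dye load, 20-min compound pretreatment | measured by = kinetic FluxOR thallium fluorescence, 10-s 1-Hz baseline, 110-s post-stimulus read | measure = fluorescence change relative to baseline, converted to B score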
KCNK9 inh: KCNK9 potassium channel inhibitors, primary screen, HEK293 cells, thallium flux; Potassium channel subfamily K member 9 (Homo sapiens), Q9NPC2; FluxOR thallium flux fluorescence; active compounds read low; B-score at 10 µM; 310,000 tested, 1.2% active;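 active = ratio B-score over 3 SD below the library mean, with starting fluorescence within 5 SD of its mean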;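 note: negative B-score means less thallium flux so channel inhibition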
KCNK3 block: human KCNK3 channel inhibitors, primary screen, CHO cells, FluxOR thallium flux, B-score | 340,000 tested, 0.84% active | FluxOR fluorescence; active compounds read low | B-score at 10 µM | AID 602410, 2012 | Potassium channel subfamily K member 3 (Homo sapiens), O14649;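 active = B-score under library mean minus 4 SD, starting fluorescence ratio at most library mean plus 5 SD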;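 note: more negative B-score means stronger inhibition of thallium flux through KCNK3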
Target sequence (O14649 whole entry, looked up): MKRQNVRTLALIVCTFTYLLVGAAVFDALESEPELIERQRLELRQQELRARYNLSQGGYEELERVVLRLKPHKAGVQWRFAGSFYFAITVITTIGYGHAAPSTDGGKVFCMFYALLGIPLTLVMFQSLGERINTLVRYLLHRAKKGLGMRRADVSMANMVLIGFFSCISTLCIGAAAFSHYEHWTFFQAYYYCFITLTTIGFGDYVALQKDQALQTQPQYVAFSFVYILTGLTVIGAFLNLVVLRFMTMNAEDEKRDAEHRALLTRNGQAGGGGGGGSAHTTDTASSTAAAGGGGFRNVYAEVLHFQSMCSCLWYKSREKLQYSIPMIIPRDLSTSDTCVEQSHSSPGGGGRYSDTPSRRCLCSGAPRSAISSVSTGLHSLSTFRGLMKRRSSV
hERG protect: hERG rescue from dofetilide block, primary screen, cell-based, CHO-hERG, FluxOR thallium flux, dofetilide IC70. Voltage-gated inwardly rectifying potassium channel KCNH2 (Homo sapiens), Q12809. dofetilide IC70 present. activation (rescue from dofetilide block), less the hit threshold, % at 10 µM. 310,000 tested, 0.51% active;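 active = activation above the mean of controls blocked by dofetilide plus 5 SD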;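 note: thallium influx through hERG after potassium depolarization seen as dye fluorescence rise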
KCNQ1 block: inhibitors of human KCNQ1 channel, primary screen, cell-based, thallium flux, high-throughput. CHO-K1 KCNQ1, FluxOR thallium flux fluorescence; active compounds read high. B-score at 10 µM. 310,000 tested, 1.3% active;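 active = compounds whose thallium flux B-score, printed positive for inhibition, exceeds three library SD while starting fluorescence stays within three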;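 note: channel opened by potassium depolarization with thallium stimulus after 20 min compound exposure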
KCNK9 block conf: KCNK9 potassium channel inhibitors, confirmation, HEK293 cells, thallium flux, duplicate; shares compounds with KCNK9 inh; FluxOR thallium flux fluorescence; inhibition, % at 10 µM; 4,900 tested, 43% active;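 active = thallium signal inhibited by more than 5 SD of the compound-free buffer control wells, on both duplicate plates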;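 note: 0% = assay buffer control wells without compound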
Kir21 sel: mouse Kir2.1 channel inhibition, confirmation, selectivity assay for KCNK9 modulator project, cell-based, HEK293, thallium flux; AID 492993, 2010; Kir2.1 cells, FluxOR thallium flux fluorescence; inhibition, % at 10 µM; 4,900 tested, 4% active; shares compounds with KCNK9 inh;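 active = thallium signal drop more than 5 SD beyond the mean of the no-compound control wells, seen in both duplicate plates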;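 note: signal is fluorescence rise after thallium addition divided by baseline fluorescence; plate controls were assay buffer only for no effect and full block by chlorpromazine control for full effect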
KCNK9 uninduced: thallium flux in non-induced HEK293 cells, confirmation, counter-screen for KCNK9 inhibitor project, cell-based, second counter screen, non-induced KCNK9-HEK293 | shares compounds with KCNK9 inh | FluxOR thallium flux | inhibition, % at 10 µM | 4,900 tested, 40% active;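 active = thallium signal drop beyond 5 SD of the untreated control mean, on both duplicate plates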;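 note: plate controls were buffer only IC0 wells for no effect and SID17386958 at its maximal inhibitory level for full effect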
Numbers without * were called inactive; i = inactive; . = no result shown.

SMILES	PHOSPHO1 inh	KCNQ1 act	KCNK9 inh	KCNK3 block	hERG protect	KCNQ1 block	KCNK9 block conf	Kir21 sel	KCNK9 uninduced
CCOC(=O)/C(=C/c1c2ccccc2cc2ccccc12)NC(=O)c1ccccc1	27	i	-16*	-11*	-7	i	58%*	i	39%*
CC(C)(C)OC(=O)C[C@@H]1C/C=C\C[C@@H](CC(=O)N(CCO)Cc2ccccc2)C(=O)N[C@@H](c2ccccc2)COC1=O	.	.	.	i	.	.	.	.	.
Oc1ccc(N=Nc2ccc3c(c2)OCCO3)c2ncccc12	16	15*	i	i	29*	i	i	i	i
CC1=C(C(=O)N2CCCC(N3CCN(c4cccc(Cl)c4)CC3)C2)OCCO1 (configuration not stated)	32	i	i	i	-9	i	.	.	.
CC1(OC(=O)C2CCCC2)C(=O)C=C2C=C(c3ccsc3)N(C(CO)CO)C=C2C1=O (configuration not stated)	9	i	i	i	-1	i	.	.	.
CCC(C)(C)c1ccc(OCCCC[n+]2cccc(C)c2)c(C(C)(C)CC)c1	14	i	-9.4*	i	-29	10*	38%*	66%*	28%*
COC(=O)[C@]1(CC(C)C)N[C@H](c2ccc(-c3cccc(Cl)c3)cc2)[C@@H]2C(=O)N(C)C(=O)[C@@H]21	.	i	-10*	i	-17	i	54%*	i	40%*
Cc1ccc(CN2C(=O)C(Cc3ccccc3)Nc3ncnc(N4CCCCC4)c32)cc1 (configuration not stated)	.	i	-14*	i	-8	i	64%*	i	38%*
CCOC(=O)Nc1ccc2c(c1)N(C(=O)CNC)c1ccccc1CC2	14	i	i	i	-3	i	.	.	.
CS(=O)(=O)Nc1nnc(SCC(=O)Nc2cccc([N+](=O)[O-])c2)s1	-6	i	i	i	-6	i	.	.	.
CCOC(=O)c1c(NC(=O)C2CCN(S(=O)(=O)c3cccs3)CC2)sc(C)c1C	-10	i	i	i	-6	i	i	i	i
O=C(CSc1nnc(CNC(=O)c2ccccc2)o1)Nc1ccc2c(c1)OCO2	28	i	i	i	-12	i	.	.	.
CCC(=O)Nc1ccccc1N1CCN(c2ccc(F)cc2)CC1	.	i	i	i	-7	i	.	.	.
Cc1nnc(SCC(=O)N2CCN(S(=O)(=O)c3ccccc3)CC2)[nH]c1=O	-14	i	i	i	-1	i	.	.	.
CCOC(=O)/C(=N\Nc1ccccc1Cl)N(C)C1CCCCC1	-10	i	-8.8*	i	-9	i	64%*	i	50%*
CCCCn1c(NS(=O)(=O)c2ccc(C)cc2)c(S(=O)(=O)c2ccccc2)c2nc3ccccc3nc21	-1	9*	i	i	-9	i	i	i	i
CCOC(=O)c1cc(C#N)c(SCC(=O)OC)[nH]c1=O	0	i	i	i	-12	i	.	.	.
O=C1C(C=NCc2ccco2)=C(O)c2ccccc21	3	i	i	i	-11	i	.	.	.
CC1=C(C(=O)N2CCCC(CCC(=O)NCc3ccccc3F)C2)OCCO1 (configuration not stated)	32	i	i	i	-7	i	.	.	.
CC(=O)Nc1ccc(NC(=O)CSc2nnc(-c3ccccc3)n2Cc2ccc3c(c2)OCO3)cc1	6	i	i	i	-4	i	.	.	.
CCOC(=O)COn1c(=O)c(-c2cccs2)[n+]([O-])c2ccccc21	-9	i	-8.3*	i	-13	i	46%*	i	47%*
CC(SC1=Nc2ccccc2C2CC=NN12)C(=O)NC1(C#N)CCCCC1 (configuration not stated)	.	i	-10*	i	-17	i	46%*	i	42%*
CCOC(=O)C(C)CC(C)C(=O)N1CCOCCOCCN(C(=O)C(C)CC(C)C(=O)OCC)CCOCC1 (configuration not stated)	22	i	i	i	-4	i	.	.	.
Cc1ccccc1OCc1nc(-c2ccccc2)no1	9	i	i	i	-14	i	.	.	.
COc1ccc(Nc2ccc(Cl)nn2)cc1	27	i	i	i	-5	i	.	.	.
SMILES	PHOSPHO1 inh	KCNQ1 act	KCNK9 inh	KCNK3 block	hERG protect	KCNQ1 block	KCNK9 block conf	Kir21 sel	KCNK9 uninduced
Cc1c(Cl)cccc1NC(=S)N(CCN(C)C)C(C)c1ccco1 (configuration not stated)	44	i	i	i	-7	i	i	i	i
Cc1cccc[n+]1CC(=O)Nc1ccc([N+](=O)[O-])cc1	-40	i	i	i	-4	i	.	.	.
Oc1ccc(NCc2cccc(OCc3ccc(F)cc3)c2)cc1	18	i	i	i	-23	i	.	.	.
O=C(COC(=O)/C(=C/c1cccs1)c1cccs1)NC(c1ccccc1)c1ccccc1	10	i	-9.1*	i	-10	i	46%*	i	i
O=C(Nc1ccccc1OC(F)F)c1ccc(Br)o1	44	i	i	i	-11	i	.	.	.
Cc1cccc(C(=O)NCC(=O)N(C)Cc2nc3ccccc3c(=O)[nH]2)c1	.	.	.	i	.	.	.	.	.
COc1c(C)cc(Br)cc1C(=O)Nc1cccc(NC(=O)c2ccco2)c1	-2	i	-11*	-11*	-15	i	67%*	i	i
COC(=O)c1ccc(CN2C(=O)c3ccccc3S2(=O)=O)cc1	-33	i	i	i	-10	i	.	.	.
O=C(NCCSc1ncc(-c2ccc(F)cc2)[nH]1)c1ccco1	.	i	i	i	-9	i	.	.	.
CCCCOC(=O)Cn1c(=O)n(CC(=O)OCCCC)c2ccccc21	6	i	i	i	-7	i	.	.	.

Compound activity as filed in PubChem.
